Calls of active or inactive are those of the source. The calls are words filed in the database; no cut-off is given here.
What was measured:
[1] = molecular target: Serotonin 1 (5-HT1) receptor (Rattus norvegicus, UniProt P28564+P30940+P19327+P28565); assay: Ability to bind at 5-hydroxytryptamine 1 receptor of rat hippocampus by displacing [3H]5-HT; format: tissue-based
Procedure, shortened: (§1)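 Rat receptor radioligand displacement, five test-ligand concentrations used to calculate IC50, each assay in duplicate. Some compounds determined four times (in duplicate), with mean IC50 reported.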

[2] = molecular target: T1, Adrenergic receptor alpha-1 (Rattus norvegicus, UniProt P15823+P23944+P43140); assay: Ability to bind at alpha-1 adrenergic receptor by displacing [3H]WB-4101; format: protein assay; procedure, shortened: as §1
T1 sequence (P15823 whole entry): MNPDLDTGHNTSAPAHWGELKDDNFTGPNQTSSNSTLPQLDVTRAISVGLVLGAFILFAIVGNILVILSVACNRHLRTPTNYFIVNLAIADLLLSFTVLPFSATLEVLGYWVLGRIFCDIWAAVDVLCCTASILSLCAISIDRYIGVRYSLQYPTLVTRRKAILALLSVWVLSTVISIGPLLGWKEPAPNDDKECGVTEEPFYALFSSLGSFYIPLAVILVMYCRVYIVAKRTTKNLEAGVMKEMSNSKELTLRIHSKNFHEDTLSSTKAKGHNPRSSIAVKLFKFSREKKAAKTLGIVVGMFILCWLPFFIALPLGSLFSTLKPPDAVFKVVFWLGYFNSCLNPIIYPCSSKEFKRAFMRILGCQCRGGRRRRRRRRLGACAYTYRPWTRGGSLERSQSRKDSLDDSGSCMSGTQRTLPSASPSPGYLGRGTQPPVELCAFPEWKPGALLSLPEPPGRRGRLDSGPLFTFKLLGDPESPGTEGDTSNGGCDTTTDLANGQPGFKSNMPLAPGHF
T1 sequence (P23944 whole entry): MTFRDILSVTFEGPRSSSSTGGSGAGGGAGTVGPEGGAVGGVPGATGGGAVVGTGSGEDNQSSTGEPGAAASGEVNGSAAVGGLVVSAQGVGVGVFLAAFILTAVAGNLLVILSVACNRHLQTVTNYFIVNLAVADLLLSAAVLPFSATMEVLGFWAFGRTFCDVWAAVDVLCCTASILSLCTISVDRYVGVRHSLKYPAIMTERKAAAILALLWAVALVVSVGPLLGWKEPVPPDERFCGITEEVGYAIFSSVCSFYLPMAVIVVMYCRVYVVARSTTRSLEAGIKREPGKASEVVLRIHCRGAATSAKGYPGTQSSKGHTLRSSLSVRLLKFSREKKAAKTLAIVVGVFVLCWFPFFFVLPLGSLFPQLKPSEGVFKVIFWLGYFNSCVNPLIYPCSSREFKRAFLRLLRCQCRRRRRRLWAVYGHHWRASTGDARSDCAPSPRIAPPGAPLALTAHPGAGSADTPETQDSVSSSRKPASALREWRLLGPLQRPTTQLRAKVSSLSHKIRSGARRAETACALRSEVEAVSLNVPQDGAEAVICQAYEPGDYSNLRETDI
T1 sequence (P43140 whole entry): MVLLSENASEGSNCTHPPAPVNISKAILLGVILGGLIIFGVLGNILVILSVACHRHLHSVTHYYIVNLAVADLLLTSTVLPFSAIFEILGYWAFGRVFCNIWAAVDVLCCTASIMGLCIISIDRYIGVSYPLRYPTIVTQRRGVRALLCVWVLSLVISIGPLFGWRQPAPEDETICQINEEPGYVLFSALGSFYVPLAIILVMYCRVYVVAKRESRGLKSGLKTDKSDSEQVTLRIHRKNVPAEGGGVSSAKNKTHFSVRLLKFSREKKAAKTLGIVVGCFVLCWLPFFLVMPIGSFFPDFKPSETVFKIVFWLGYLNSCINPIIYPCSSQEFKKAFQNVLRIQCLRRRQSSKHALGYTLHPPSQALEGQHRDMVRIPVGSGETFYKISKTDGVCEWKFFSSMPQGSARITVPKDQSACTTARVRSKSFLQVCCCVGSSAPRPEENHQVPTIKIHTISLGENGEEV

D(2) dopamine receptor = D(2) dopamine receptor (Rattus norvegicus, UniProt P61169); assay: Ability to bind at Dopamine receptor D2 of rat corpus striatum by displacing [3H]spiperone; procedure, shortened: as §1
Mus musculus [3] = assay: Blockade of apomorphine-induced climbing in mice when administered perorally; format: functional
Procedure, shortened: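 Male mice habituated 30 min in individual cages, then dosed orally (distilled H2O or 0.5% Methocel suspension, 10 mL/kg) or vehicle. Apomorphine 1.5 mg/kg sc given 30 min later. Climbing scored at 10, 20, 30 min post-apomorphine. At least five animals per dose, maximum 100 mg/kg.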

Rattus norvegicus [4] = assay: Blockade of apomorphine-induced stereotypy in rats when administered perorally; format: functional; details: po
Rattus norvegicus [5] = assay: Conditioned avoidance response (CAR) when administered perorally; format: functional; details: po
Rattus norvegicus [6] = assay: Blockade of Sidman-avoidance activity in rats when administered perorally; format: functional
Procedure, shortened: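 Rats trained in once-daily Sidman sessions until stable; non-learners after 3 days replaced. Twelve rats dosed 30 min before session. Each rat compared with mean of its previous three drug-free days by paired t test. Testing continued to minimally effective dose; maximum usually 100 mg/kg. MED is mean over 12 animals.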

[7] = molecular target: Serotonin 2 (5-HT2) receptor (Rattus norvegicus, UniProt P30994+P08909+P14842); assay: Ability to bind at serotonin 5-hydroxytryptamine 2 receptors of rat cortex by displacing [3H]spiperone
[8] = molecular target: T2, 5-hydroxytryptamine receptor 1A (Rattus norvegicus, UniProt P19327); assay: Ability to bind at 5-hydroxytryptamine 1A receptor of rat hippocampus by displacing [3H]8-OH-DPAT; format: tissue-based; procedure, shortened: as §1
T2 sequence (P19327 whole entry): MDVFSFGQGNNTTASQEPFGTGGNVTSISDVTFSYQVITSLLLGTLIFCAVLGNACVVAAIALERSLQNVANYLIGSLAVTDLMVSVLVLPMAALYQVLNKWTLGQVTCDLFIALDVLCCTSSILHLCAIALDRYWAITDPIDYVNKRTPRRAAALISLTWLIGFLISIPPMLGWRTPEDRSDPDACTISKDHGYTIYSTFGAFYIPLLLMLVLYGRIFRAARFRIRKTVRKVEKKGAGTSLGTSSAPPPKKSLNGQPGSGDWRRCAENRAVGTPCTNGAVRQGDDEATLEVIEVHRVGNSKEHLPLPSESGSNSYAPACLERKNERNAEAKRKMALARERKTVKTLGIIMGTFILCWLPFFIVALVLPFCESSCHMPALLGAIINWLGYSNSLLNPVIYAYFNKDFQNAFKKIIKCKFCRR

Rattus norvegicus [9] = assay: Reversal of trifluoperazine-induced catalepsy in rats when administered perorally; Inactive; format: functional, organism-based
Rattus norvegicus [10] = organism: Rattus norvegicus; assay: animal or person; details: po
Mus musculus [11] = assay: Blockade of apomorphine-induced climbing in mice when administered perorally
[12] = molecular target: T3, Adrenergic receptor alpha-2 (Rattus norvegicus, UniProt P22086+P19328+P22909); assay: Ability to bind at alpha-2 adrenergic receptor by displacing [3H]clonidine; format: protein assay
T3 sequence (P22086 whole entry): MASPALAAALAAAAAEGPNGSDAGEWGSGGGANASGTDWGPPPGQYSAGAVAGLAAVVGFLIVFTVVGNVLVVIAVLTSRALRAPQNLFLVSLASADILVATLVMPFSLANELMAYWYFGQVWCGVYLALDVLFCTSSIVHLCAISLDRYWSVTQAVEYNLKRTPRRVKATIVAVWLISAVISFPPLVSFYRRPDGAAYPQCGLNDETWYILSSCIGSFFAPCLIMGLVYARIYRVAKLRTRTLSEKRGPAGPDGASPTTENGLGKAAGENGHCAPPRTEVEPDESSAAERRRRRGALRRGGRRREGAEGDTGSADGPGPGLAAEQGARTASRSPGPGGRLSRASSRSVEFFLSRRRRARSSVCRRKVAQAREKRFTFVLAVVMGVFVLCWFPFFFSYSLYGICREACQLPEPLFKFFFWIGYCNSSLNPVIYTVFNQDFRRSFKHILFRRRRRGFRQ
T3 sequence (P19328 whole entry): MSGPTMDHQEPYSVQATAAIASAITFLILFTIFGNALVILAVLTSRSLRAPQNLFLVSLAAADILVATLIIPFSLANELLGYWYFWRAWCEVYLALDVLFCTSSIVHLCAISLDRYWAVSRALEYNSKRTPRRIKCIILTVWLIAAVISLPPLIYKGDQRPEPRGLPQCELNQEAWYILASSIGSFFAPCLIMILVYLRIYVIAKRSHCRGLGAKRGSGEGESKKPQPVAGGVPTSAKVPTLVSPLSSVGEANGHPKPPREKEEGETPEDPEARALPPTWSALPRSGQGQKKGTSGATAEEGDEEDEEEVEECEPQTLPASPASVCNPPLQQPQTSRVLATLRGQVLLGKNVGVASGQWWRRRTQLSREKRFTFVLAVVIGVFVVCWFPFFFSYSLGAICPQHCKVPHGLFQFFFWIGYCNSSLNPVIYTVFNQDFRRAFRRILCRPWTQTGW
T3 sequence (P22909 whole entry): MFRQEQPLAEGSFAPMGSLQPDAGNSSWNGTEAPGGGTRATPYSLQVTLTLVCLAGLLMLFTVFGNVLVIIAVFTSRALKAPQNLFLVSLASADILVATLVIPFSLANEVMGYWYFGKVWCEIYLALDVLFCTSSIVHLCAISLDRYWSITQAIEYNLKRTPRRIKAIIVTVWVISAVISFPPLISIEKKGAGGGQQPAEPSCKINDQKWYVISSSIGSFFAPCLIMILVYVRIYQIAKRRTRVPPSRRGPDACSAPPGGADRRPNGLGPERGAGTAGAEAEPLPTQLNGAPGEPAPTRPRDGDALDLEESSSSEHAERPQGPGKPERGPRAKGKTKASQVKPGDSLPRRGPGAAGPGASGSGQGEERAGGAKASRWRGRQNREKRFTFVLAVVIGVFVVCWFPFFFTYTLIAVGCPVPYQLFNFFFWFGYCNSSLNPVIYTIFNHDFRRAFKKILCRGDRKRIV

Rattus norvegicus [13] = assay: Approximate effective dose (AED) in inhibition of spontaneous motor activity when administered perorally; format: functional
Procedure, shortened: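 Three groups of five animals, each group at a different dose. Mean log activity count per group compared with vehicle controls, and the difference plotted against log dose. AED taken at the dose giving a 0.3 log-unit (about 2-fold) difference from control.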

Rattus norvegicus [14] = assay: spontaneous discharge activity of individual noradrenergic neurons in the locus coeruleus (LC) when administered intravenously in anesthetized male Sprague-Dawley rats; (excitatory); format: functional; details: iv
Rattus norvegicus [15] = assay: Induction of catalepsy in rats when administered perorally and maximum dose examined was 4 times the ED50 value established in CAR; Inactive; format: functional, organism-based
Rattus norvegicus [16] = assay: Spontaneous discharge activity of individual dopaminergic neurons in the substantia nigra (A9 DA cells) when administered intravenously at a dose of 0.1-6.3 mg/kg in anesthetized male Sprague-Dawley rats; (excitatory); format: functional; details: A9DA, iv
Rattus norvegicus [17] = assay: Spontaneous discharge activity of individual dopaminergic neurons in the ventral tegmentum neurons (A10 DA cells) when administered intravenously at a dose of 0.1-6.3 mg/kg in anesthetized male Sprague-Dawley rats; (excitatory); format: functional; details: A10DA, iv
Rattus norvegicus [18] = assay: Spontaneous discharge activity of individual serotonergic neurons in the dorsal raphe (DR) nucleus when administered intravenously in anesthetized male Sprague-Dawley rats; (inhibitory); format: functional; details: iv

Chain of D(2) dopamine receptor (P61169 whole entry): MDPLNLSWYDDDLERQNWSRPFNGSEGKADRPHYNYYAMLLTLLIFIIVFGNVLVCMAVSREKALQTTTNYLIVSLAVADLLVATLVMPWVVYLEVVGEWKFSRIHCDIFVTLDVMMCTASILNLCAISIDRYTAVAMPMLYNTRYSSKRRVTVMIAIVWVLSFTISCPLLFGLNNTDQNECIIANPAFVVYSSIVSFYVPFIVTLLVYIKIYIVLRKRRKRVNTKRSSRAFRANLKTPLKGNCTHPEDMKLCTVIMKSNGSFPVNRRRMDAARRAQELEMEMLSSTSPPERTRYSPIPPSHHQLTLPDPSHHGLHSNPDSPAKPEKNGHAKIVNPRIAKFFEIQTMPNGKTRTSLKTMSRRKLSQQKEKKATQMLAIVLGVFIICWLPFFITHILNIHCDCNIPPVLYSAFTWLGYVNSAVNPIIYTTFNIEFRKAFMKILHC

| Compound | IC50 [1] [nM] | IC50 [2] [nM] | IC50 (D(2) dopamine receptor) [nM] | ED50 (Rattus norvegicus [4]) [mg/kg] | ED50 (Rattus norvegicus [5]) [mg/kg] | IC50 [7] [nM] | MED50 (Rattus norvegicus [6]) [mg/kg] | further results |
| --- | --- | --- | --- | --- | --- | --- | --- | --- |
| OC(CCCN1CCN(c2nccc3sccc23)CC1)c1ccc(F)cc1 (stereo not given) | 3.8 | 22.8 | 71.7 | 9 | 9.9 | 5.8 |  | MED (Mus musculus [3]; po): 10 mg/kg; MED (Rattus norvegicus [6]; po): 10 mg/kg |
| CN(C)CCCN1c2ccccc2Sc2ccc(Cl)cc21 [CHLORPROMAZINE] | > 1000 |  |  | 9.6 |  |  | 25 | IC50 [8]: 372 nM; ED50 (Rattus norvegicus [9]): inactive; ED50 (Rattus norvegicus [10]): 4.1 mg/kg; MED50 (Mus musculus [11]): 6 mg/kg |
| Cl.c1cc2sccc2c(N2CCNCC2)n1 | 71.3 | 139 | > 1000 |  | 28.6 | 141 |  | IC50 [12]: 113 nM; AED (Rattus norvegicus [13]): 20.9 mg/kg |
| CC1(C)CC(=O)N(CCCCN2CCN(c3nccc4sccc34)CC2)C(=O)C1.Cl | 5.7 | 18.8 | 115 | 39.7 | 6 | 3 | 50 | MED50 (Mus musculus [3]): 10 mg/kg; ED25 (Rattus norvegicus [14]): 0.06 mg/kg; ED50 (Rattus norvegicus [15]): inactive; ED25 (Rattus norvegicus [16]): 0.086 mg/kg; ED25 (Rattus norvegicus [17]): 0.05 mg/kg; ED50 (Rattus norvegicus [18]): 0.042 mg/kg |
